In ChEMBL document CHEMBL3804828, “2,4,6-Triaminopyrimidine as a Novel Hinge Binder in a Series of PI3Kδ Selective Inhibitors” (J Med Chem, 2016):

Experiments:
[1] = molecular target: T1, Phosphatidylinositol 4,5-bisphosphate 3-kinase catalytic subunit delta isoform (Homo sapiens, UniProt O00329); assay: Inhibition of PI3Kdelta in human whole blood assessed as basophil degranulation by measuring CD63 surface expression on CCR3 positive cells after 60 mins by flow cytometric analysis; assay type: tissue-based
T1 sequence (O00329 whole entry): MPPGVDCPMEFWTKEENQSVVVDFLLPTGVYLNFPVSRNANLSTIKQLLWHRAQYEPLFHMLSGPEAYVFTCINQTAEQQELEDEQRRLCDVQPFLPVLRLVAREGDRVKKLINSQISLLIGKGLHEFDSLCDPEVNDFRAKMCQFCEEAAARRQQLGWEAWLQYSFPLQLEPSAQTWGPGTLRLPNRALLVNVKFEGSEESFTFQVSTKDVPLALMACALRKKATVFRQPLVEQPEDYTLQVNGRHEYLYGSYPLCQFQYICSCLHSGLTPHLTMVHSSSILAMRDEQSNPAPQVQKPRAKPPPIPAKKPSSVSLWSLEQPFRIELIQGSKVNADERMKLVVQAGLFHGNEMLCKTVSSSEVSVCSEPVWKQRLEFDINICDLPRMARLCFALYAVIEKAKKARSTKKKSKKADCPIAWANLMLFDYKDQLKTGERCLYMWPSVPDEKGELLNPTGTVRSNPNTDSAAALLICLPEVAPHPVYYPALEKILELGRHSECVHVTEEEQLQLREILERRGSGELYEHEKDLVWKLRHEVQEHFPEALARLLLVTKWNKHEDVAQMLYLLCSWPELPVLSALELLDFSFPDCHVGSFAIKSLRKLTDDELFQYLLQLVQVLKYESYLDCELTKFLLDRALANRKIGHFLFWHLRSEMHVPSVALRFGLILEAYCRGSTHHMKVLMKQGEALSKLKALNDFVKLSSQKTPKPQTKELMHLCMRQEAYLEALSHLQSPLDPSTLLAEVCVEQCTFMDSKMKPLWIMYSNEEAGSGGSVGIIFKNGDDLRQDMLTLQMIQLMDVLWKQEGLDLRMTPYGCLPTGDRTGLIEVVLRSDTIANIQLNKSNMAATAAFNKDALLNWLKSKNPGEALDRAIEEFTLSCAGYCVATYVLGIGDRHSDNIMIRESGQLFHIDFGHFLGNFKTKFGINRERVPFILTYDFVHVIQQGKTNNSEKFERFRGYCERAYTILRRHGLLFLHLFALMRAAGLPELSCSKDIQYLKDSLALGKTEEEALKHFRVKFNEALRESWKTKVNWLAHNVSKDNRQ

Homo sapiens = species: Homo sapiens; assay: Selectivity ratio of IC50 for human full length PI3Kgamma to IC50 for human full length PI3Kdelta catalytic subunit/p85alpha
In short: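 Ratio calculated from the isoform-specific PI3K IC50 values, with enzyme assays run in quadruplicate.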

[2] = Clearance in human hepatocytes at 1 uM by LC/MS/MS analysis; assay type: ADME, cell-based, Hepatocyte
In short: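 Human hepatocytes, incubated with and without the aldehyde oxidase inhibitor raloxifene; predicted clearance calculated from turnover.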

[3] = Volume of distribution at steady state in beagle dog at 1 mg/kg, iv administered via infusion over 30 mins measured after 24 hrs by LC/MS/MS analysis; assay type: ADME, organism-based, Canis lupus familiaris; details: in vivo, read-out: Vdss
In short: (§1)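 Dogs, n=3 per route; iv dose 1 mg/kg in 5% ethanol/55% PEG 400/40% citrate buffer pH 2; oral dose 5 mg/kg in 15% Captisol (w/v) in water; plasma pharmacokinetics.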

[4] = Half life in Lewis rat at 5 mg/kg, po administered through gavage measured after 24 hrs by LC/MS/MS analysis; assay type: ADME, organism-based; details: in vivo
[5] = Oral bioavailability in Lewis rat at 5 mg/kg administered through gavage measured after 24 hrs by LC/MS/MS analysis; assay type: ADME, organism-based; details: in vivo
In short: (§2)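 Female Lewis rats, n=3 per route; 30-min iv infusion at 1 mg/kg and oral dose at 5 mg/kg, both in 30% PEG 400/70% water; plasma concentration-time profiles sampled to 24 h; values as mean ± SD.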

[6] = Oral bioavailability in beagle dog at 5 mg/kg administered through gavage measured after 24 hrs by LC/MS/MS analysis; assay type: ADME, organism-based, Canis lupus familiaris; details: in vivo; in short: as §1
[7] = (§3) Inhibition of PI3Kdelta in rat B-cells assessed as reduction in anti IgD-mediated cell activation after 18 to 24 hrs by flow cytometric analysis
In short: (§4)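 Rat whole blood, ex vivo; B-cell activation stimulated by anti-IgD (BCR); EC50 and EC90 derived from inhibition of activation.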

Rattus norvegicus [8] = species: Rattus norvegicus; assay: as §3; in short: as §4
Rattus norvegicus [9] = assay: Antiarthritis activity in collagen-induced Lewis rat arthritis model assessed as reduction in ankle inflammation at 1.07 mg/kg administered bid through oral gavage for 7 days measured every day started on day 9 and continuing through day 16 of compound dosing relative to vehicle-treated control; assay type: functional
In short: (§5)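 Female Lewis rats with established collagen-induced arthritis dosed orally by gavage twice daily for 7 days (study days 10–16) with vehicle, 0.34, 1.07, 4.6 or 10 mg/kg, or dexamethasone 0.03 mg/kg; right and left ankle diameters by caliper daily, days 9–16; ankle and knee sections graded 0–5 per histopathology parameter; p < 0.05 versus arthritis + vehicle.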

Rattus norvegicus [10] = assay: In vivo inhibition of PI3Kdelta in collagen-induced Lewis rat arthritis model at 0.34 mg/kg administered bid through oral gavage at 2 to 12 hrs on 3rd and 7th day of compound dosing; assay type: functional
In short: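 Female Lewis rats with established collagen-induced arthritis got vehicle or drug by oral gavage twice daily for 7 days (study days 10–16). Blood was sampled at set times after dosing on days 3 and 7 for plasma drug levels. PI3Kδ inhibition was inferred from those levels against EC50/EC90 values from a rat whole-blood ex vivo anti-IgD (BCR)-stimulated B-cell activation assay.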

Rattus norvegicus [11] = assay: Antiarthritis activity in collagen-induced Lewis rat arthritis model assessed as reduction in pannus formation at 1.07 mg/kg administered bid through oral gavage for 7 days measured every day started on day 9 and continuing through day 16 of compound dosing relative to vehicle-treated control; assay type: functional; design: scale not given: the % may be the effect or the level left; in short: as §5
Rattus norvegicus [12] = assay: Antiarthritis activity in collagen-induced Lewis rat arthritis model assessed as reduction of periosteal bone width at 1.07 mg/kg administered bid through oral gavage for 7 days measured every day started on day 9 and continuing through day 16 of compound dosing relative to vehicle-treated control; assay type: functional; design: scale not given: the % may be the effect or the level left; in short: as §5
Rattus norvegicus [13] = assay: Antiarthritis activity in collagen-induced Lewis rat arthritis model assessed as reduction in ankle inflammation administered bid through oral gavage for 7 days measured every day started on day 9 and continuing through day 16 of compound dosing; assay type: functional; in short: as §5
Rattus norvegicus [14] = assay: Antiarthritis activity in collagen-induced Lewis rat arthritis model assessed as reduction of bone resorption administered bid through oral gavage for 7 days measured every day started on day 9 and continuing through day 16 of compound dosing; assay type: functional; in short: as §5
[15] = Cmax in Lewis rat at 1 mg/kg, iv administered via infusion over 30 mins or at 5 mg/kg, po administered via gavage by LC/MS/MS analysis; assay type: ADME, organism-based; details: in vivo; in short: as §2
[16] = Tmax in Lewis rat at 1 mg/kg, iv administered via infusion over 30 mins or at 5 mg/kg, po administered via gavage by LC/MS/MS analysis; assay type: ADME, organism-based; details: in vivo; in short: as §2
[17] = AUCinfinity in Lewis rat at 1 mg/kg, iv administered via infusion over 30 mins or at 5 mg/kg, po administered via gavage by LC/MS/MS analysis; assay type: ADME, organism-based; details: in vivo; in short: as §2

Compound: C[C@H](Nc1nc(N)nc(N)c1C#N)c1nc2cccc(F)c2c(=O)n1-c1cc(F)cc(F)c1
- EC50 [1]: 1 nM
- Ratio IC50 (Homo sapiens): 180
- CLhep predicted at 1 µM [2]: 5.67 mL/min/kg
- Vd [3]: 1.3 L/kg
- half-life [4]: 3.2 h
- bioavailability [5]: 106%
- bioavailability [6]: 100%
- EC50 [7]: 11 nM
- EC90 (Rattus norvegicus [8]): 100 nM
- inhibition in vivo at 1.07 mg/kg (Rattus norvegicus [9]): 45%
- inhibition in vivo at 0.34 mg/kg (Rattus norvegicus [10]): 25%
- Activity (Rattus norvegicus [11]): 60%
- Activity (Rattus norvegicus [12]): 52%
- ED50 (Rattus norvegicus [13]): 1.5 mg/kg
- ED50 (Rattus norvegicus [14]): 1.5 mg/kg
- Cmax [15]: 2830 nM
- Tmax [16]: 1 h
- AUC(0-inf) [17]: 17 µM·h
